Reference: ChEMBL document CHEMBL5696442, “Discovery of type II inhibitors of TGFβ-activated kinase 1 (TAK1) and mitogen-activated protein kinase kinase kinase kinase 2 (MAP4K2)” (J Med Chem, 2015)

Key:
[1] = molecular target: Mitogen-activated protein kinase 14 (Homo sapiens, UniProt Q16539); test: Inhibition of p38 alpha Lys2 labeling site in human Huh-7 cell lysate at 1 uM by KiNativ Profiling analysis relative to control; format: subcellular
[2] = molecular target: Tyrosine-protein kinase ABL2 (Homo sapiens, UniProt P42684); test: Inhibition of ARG (unknown origin) ACT labeling site by KiNativ Profiling analysis
Chain of Tyrosine-protein kinase ABL2 (P42684 whole entry): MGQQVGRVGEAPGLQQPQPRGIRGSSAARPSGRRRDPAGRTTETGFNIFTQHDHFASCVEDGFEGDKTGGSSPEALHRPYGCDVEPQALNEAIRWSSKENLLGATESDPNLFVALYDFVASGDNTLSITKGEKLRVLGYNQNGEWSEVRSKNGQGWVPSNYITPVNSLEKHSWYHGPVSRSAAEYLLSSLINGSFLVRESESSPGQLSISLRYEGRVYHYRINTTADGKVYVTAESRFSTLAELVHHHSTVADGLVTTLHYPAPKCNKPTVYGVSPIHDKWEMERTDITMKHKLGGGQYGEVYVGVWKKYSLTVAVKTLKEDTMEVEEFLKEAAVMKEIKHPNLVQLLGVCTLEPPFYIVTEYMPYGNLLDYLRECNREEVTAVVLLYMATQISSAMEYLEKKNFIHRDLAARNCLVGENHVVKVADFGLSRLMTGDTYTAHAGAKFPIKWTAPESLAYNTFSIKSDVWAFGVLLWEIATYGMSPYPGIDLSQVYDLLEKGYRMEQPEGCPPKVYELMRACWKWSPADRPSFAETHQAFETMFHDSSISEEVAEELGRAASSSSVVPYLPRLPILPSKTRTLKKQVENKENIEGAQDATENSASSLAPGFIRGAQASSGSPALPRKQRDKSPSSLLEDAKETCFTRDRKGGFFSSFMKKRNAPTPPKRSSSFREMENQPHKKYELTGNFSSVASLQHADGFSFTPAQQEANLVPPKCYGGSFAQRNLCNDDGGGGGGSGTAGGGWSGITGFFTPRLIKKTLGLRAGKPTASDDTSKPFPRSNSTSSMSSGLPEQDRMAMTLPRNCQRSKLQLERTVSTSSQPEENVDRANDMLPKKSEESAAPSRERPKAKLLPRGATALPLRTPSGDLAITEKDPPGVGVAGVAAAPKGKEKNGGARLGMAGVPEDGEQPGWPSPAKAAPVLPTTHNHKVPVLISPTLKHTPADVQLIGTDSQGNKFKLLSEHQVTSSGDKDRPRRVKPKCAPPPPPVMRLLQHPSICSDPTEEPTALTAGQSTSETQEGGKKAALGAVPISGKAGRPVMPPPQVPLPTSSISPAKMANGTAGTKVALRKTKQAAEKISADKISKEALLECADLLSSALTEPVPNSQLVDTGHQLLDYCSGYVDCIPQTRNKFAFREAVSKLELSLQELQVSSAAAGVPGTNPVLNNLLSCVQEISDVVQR

[3] = molecular target: Cyclin-dependent kinase 11B (Homo sapiens) (UniProt P21127); test: Inhibition of CDK11 Lys2 labeling site in human A-375 cells at 5 uM by KiNativ Profiling analysis relative to control; format: cell-based
How it was run: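 Live A375 melanoma cells were treated with compound at 5 or 0.5 μM. The cells were then lysed, and the lysates were labeled with a lysine-reactive ATP or ADP-biotin acyl probe (KiNativ). Inhibition is the compound's protection of each kinase labeling-site peptide from probe labeling, relative to untreated control.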

[4] = molecular target: T1, Mitogen-activated protein kinase kinase kinase 2 (Homo sapiens) (UniProt Q9Y2U5); test: Inhibition of MAP3K2 Lys2 labeling site in human A-375 cells at 5 uM by KiNativ Profiling analysis relative to control; format: cell-based
T1 sequence (whole entry): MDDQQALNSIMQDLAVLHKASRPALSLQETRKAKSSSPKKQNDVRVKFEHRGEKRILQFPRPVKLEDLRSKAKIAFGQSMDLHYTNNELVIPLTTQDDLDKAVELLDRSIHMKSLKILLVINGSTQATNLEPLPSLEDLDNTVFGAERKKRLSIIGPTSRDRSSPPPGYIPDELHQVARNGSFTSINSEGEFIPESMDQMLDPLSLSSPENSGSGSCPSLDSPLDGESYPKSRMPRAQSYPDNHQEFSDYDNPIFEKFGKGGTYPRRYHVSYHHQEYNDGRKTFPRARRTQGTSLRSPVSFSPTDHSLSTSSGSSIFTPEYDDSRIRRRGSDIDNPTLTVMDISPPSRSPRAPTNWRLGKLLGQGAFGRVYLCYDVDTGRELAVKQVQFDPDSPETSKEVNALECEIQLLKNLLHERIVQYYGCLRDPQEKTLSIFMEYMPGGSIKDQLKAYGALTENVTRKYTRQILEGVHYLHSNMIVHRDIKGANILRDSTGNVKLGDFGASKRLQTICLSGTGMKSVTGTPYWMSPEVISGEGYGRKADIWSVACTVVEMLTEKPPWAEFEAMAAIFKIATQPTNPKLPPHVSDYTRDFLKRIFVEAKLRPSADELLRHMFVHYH

[5] = molecular target: eIF-2-alpha kinase GCN2 (Homo sapiens) (UniProt Q9P2K8); test: Inhibition of GCN2 domain2 Lys2 labeling site in human A-375 cells at 5 uM by KiNativ Profiling analysis relative to control; format: cell-based
Chain of eIF-2-alpha kinase GCN2 (Homo sapiens) (Q9P2K8 whole entry, the tested form may be a part): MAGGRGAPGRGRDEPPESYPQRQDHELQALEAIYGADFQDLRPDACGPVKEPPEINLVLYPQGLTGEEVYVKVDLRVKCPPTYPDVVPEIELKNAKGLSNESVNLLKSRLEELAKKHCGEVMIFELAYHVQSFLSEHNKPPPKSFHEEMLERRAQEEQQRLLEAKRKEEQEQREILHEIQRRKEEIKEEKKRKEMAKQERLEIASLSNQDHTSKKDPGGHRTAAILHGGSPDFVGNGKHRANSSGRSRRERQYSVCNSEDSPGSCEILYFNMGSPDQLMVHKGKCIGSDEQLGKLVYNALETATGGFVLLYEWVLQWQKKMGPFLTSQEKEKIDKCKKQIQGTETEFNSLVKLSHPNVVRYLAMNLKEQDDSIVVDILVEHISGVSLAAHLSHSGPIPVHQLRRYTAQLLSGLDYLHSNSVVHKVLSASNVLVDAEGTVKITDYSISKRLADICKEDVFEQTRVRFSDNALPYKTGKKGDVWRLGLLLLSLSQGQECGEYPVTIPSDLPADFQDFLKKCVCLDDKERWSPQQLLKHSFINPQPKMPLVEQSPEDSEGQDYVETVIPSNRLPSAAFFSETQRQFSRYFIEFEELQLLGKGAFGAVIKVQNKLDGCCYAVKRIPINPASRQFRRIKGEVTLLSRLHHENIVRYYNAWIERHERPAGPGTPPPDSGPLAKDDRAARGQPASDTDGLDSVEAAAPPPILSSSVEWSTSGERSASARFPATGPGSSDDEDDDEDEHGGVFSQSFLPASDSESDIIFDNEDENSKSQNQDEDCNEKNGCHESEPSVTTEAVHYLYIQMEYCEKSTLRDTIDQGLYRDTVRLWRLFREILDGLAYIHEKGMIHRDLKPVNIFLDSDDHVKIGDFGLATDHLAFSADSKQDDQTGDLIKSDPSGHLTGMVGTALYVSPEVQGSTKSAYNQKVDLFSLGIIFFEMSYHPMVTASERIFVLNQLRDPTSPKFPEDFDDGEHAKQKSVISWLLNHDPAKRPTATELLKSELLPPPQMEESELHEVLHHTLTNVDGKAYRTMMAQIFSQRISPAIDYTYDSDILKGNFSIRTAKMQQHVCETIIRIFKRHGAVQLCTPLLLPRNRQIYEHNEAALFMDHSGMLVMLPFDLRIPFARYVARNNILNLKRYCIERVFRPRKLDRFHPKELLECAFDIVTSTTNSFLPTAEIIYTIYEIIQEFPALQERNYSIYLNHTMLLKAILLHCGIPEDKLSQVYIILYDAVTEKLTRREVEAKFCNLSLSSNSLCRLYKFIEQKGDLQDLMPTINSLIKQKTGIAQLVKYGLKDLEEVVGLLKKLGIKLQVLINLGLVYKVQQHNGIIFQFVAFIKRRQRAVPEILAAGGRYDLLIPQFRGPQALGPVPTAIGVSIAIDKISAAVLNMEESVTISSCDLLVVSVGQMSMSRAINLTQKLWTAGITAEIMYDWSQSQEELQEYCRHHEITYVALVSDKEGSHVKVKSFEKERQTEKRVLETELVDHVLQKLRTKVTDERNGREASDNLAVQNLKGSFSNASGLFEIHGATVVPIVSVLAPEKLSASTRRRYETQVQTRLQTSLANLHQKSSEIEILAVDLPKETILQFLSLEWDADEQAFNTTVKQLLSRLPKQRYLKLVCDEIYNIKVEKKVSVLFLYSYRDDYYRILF

[6] = molecular target: Serine/threonine-protein kinase 25 (Homo sapiens) (UniProt O00506); test: Inhibition of YSK1 Lys2 labeling site in human A-375 cells at 0.5 uM by KiNativ Profiling analysis relative to control; format: cell-based
[7] = molecular target: Dual specificity mitogen-activated protein kinase kinase 1 (Homo sapiens) (UniProt Q02750); test: Inhibition of MAP2K1 Lys2 labeling site harbouring DVKPSNILVNSR in human A-375 cells at 0.05 uM by KiNativ Profiling analysis relative to control; format: cell-based
Chain of Dual specificity mitogen-activated protein kinase kinase 1 (Homo sapiens) (Q02750 whole entry): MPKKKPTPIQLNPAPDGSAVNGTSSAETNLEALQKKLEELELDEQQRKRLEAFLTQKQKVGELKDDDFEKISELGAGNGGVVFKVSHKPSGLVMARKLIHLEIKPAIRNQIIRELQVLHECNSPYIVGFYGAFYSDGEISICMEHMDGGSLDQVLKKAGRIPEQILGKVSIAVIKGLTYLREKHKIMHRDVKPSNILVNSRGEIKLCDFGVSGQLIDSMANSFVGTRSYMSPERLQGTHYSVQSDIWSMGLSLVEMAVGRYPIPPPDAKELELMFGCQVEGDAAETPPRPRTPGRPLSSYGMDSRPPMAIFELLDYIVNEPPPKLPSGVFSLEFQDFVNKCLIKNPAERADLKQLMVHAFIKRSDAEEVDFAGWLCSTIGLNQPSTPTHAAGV

[8] = molecular target: T2, Mitogen-activated protein kinase 12 (Homo sapiens) (UniProt P53778); test: Inhibition of p38 gamma Lys2 labeling site in human A-375 cells at 0.5 uM by KiNativ Profiling analysis relative to control; format: cell-based
T2 sequence (whole entry): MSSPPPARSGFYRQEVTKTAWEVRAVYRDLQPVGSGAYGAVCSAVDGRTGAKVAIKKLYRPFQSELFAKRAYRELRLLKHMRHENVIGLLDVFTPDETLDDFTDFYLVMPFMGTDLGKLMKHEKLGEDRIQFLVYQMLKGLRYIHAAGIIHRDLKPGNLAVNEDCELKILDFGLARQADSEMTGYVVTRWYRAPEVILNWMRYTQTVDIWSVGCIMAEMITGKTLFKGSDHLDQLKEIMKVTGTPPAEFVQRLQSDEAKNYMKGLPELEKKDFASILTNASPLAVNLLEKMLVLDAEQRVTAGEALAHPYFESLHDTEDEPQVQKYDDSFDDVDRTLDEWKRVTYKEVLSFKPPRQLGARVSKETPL

[9] = molecular target: Mitogen-activated protein kinase kinase kinase kinase 4 (Homo sapiens, UniProt O95819); test: Inhibition of ZC1/HGK Lys2 labeling site in human A-375 cells at 0.05 uM by KiNativ Profiling analysis relative to control; format: cell-based
[10] = molecular target: T3, Phosphatidylinositol 5-phosphate 4-kinase type-2 alpha (Homo sapiens) (UniProt P48426); test: Inhibition of PIP4K2A ATP labeling site in human A-375 cells at 5 uM by KiNativ Profiling analysis relative to control; format: cell-based
T3 sequence (whole entry): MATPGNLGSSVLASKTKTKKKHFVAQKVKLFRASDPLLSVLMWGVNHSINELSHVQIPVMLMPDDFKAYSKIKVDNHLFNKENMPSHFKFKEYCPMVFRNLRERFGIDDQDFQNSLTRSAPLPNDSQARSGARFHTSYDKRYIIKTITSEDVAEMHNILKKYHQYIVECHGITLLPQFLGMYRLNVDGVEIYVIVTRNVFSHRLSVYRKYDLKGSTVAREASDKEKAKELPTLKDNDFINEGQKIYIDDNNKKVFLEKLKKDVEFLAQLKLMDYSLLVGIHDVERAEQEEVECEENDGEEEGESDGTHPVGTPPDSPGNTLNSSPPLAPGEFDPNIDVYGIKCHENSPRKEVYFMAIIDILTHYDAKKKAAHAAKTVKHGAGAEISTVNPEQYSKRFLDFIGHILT

[11] = molecular target: Serine/threonine-protein kinase 10 (Homo sapiens) (UniProt O94804); test: Inhibition of LOK Lys1 labeling site harbouring NKETGALAAAKVIETK in human A-375 cells at 0.05 uM by KiNativ Profiling analysis relative to control; format: cell-based
[12] = molecular target: 3-phosphoinositide-dependent protein kinase 1 (Homo sapiens) (UniProt O15530); test: Inhibition of PDK1 Protein Kinase Domain in human A-375 cells at 0.05 uM by KiNativ Profiling analysis relative to control
Chain of 3-phosphoinositide-dependent protein kinase 1 (Homo sapiens) (O15530 whole entry, looked up, the tested form may be a part): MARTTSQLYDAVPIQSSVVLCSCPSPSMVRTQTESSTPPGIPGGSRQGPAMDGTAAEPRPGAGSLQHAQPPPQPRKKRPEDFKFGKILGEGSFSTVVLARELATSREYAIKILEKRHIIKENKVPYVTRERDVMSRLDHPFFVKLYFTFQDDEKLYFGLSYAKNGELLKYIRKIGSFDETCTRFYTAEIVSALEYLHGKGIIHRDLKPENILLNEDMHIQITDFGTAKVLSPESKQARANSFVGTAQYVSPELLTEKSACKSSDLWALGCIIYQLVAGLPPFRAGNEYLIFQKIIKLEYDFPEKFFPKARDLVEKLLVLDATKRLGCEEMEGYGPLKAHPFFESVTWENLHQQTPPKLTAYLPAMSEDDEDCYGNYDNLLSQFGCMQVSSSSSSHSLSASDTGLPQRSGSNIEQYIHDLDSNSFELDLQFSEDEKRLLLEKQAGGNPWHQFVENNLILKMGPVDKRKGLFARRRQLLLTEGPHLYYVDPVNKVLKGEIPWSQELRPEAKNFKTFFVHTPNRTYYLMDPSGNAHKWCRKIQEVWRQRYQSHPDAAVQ

[13] = molecular target: Protein kinase C alpha type (Homo sapiens) (UniProt P17252); test: Inhibition of PKCa Lys2 labeling site in human A-375 cells at 0.5 uM by KiNativ Profiling analysis relative to control; format: cell-based
[14] = molecular target: Tyrosine-protein kinase Lyn (Homo sapiens, UniProt P07948); test: Inhibition of LYN Lys1 labeling site in human A-375 cells at 5 uM by KiNativ Profiling analysis relative to control; format: cell-based
[15] = molecular target: T1, Mitogen-activated protein kinase kinase kinase 2 (Homo sapiens); test: Inhibition of MAP3K2 Lys1 labeling site harbouring VYLCYDVDTGRELAVKQVQFDPDSPETSKEVNALECEIQLLK in human A-375 cells at 0.05 uM by KiNativ Profiling analysis relative to control; format: cell-based
[16] = molecular target: RAC-alpha serine/threonine-protein kinase (Homo sapiens) (UniProt P31749); test: Inhibition of AKT1 ATP Loop labeling site in human A-375 cells at 0.05 uM by KiNativ Profiling analysis relative to control; format: cell-based

Chain of Mitogen-activated protein kinase 14 (Q16539 whole entry): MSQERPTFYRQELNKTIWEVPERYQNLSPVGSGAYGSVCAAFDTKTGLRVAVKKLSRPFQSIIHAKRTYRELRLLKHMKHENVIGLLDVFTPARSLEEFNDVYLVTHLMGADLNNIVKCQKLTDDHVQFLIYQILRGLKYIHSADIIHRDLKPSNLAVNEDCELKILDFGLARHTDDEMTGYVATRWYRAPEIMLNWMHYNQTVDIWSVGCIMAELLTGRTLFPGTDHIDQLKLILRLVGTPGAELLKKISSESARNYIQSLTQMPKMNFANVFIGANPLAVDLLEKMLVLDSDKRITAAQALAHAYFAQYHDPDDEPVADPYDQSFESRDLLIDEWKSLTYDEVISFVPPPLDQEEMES

Structure (SMILES) | inhibition [1] [%] | IC50 [2] [nM] | inhibition [3] [%] | inhibition [4] [%] | inhibition [5] [%] | inhibition [6] [%] | inhibition [7] [%] | inhibition [8] [%] | inhibition [9] [%] | inhibition [10] [%] | inhibition [11] [%] | inhibition [12] [%] | inhibition [13] [%] | inhibition [14] [%] | inhibition [15] [%] | inhibition [16] [%]
CNc1cc(Oc2cc(C(=O)Nc3cc(-n4cnc(C)c4)cc(C(F)(F)F)c3)ccc2C)ncn1 | 50.2 |  |  |  |  |  |  |  |  |  |  |  |  |  |  | 
CNc1cc(Oc2cc(C(=O)Nc3cc(N4CCN(C)CC4)cc(C(F)(F)F)c3)ccc2C)ncn1 | 30.2 |  |  |  |  |  |  |  |  |  |  |  |  |  |  | 
CCN1CCN(Cc2ccc(NC(=O)c3ccc(C)c(Oc4ccnc5[nH]ccc45)c3)cc2C(F)(F)F)CC1 |  | 75.2 | 18 | -4.8 | 44.3 | 12.5 | 6.1 | 86.2 | 32.6 | 0.9 | 47.2 | 11.2 | 65 | > 95 | -3.7 | -7.9
CCN1CCN(Cc2ccc(NC(=O)c3ccc(C)c(/C=C/c4cnc5[nH]ccc5c4OC)c3)cc2C(F)(F)F)CC1 |  | 51.5 | 16.9 | 11.8 | 83.3 | 9.8 | -8.3 | 25.2 | 19.5 | 4.7 | 34.5 | -1.5 | 48.2 | > 95 | 1.5 | 9.8
